Results on two compounds are retold here after PMC9072715 (RSC Advances, 2019).

Structures are written as SMILES.

What is called IC50 is the point on the concentration scale where inhibition reaches its midpoint.

Series [1] has as its system rabbit erythrocytes. Kind of series: Hemolysis of red blood cells assay. Format: cell-based, NewZealand rabbit. The note with it: 10% rabbit erythrocyte suspension, 3 to 48 μM, 4 hours, room temperature. The gist of the method: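 Heparinized blood came from a healthy New Zealand rabbit. Erythrocytes were washed three times in saline and diluted to a 10% suspension. The suspension was mixed 1:1 by volume with sample solution (0–48 μM test compound) and left 4 h at room temperature. Hemolysis was then assessed by observation.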

Series [2] deals with HeLa cells. The series is described as follows: CCK-8 anti-proliferative assay, HeLa. In kind it is cell-based. The note with it: Homo sapiens, 48 h, read-out: IC50 HeLa, HeLa, CCK-8, 48 h. The method, boiled down: (§1)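 Log-phase cells in DMEM were plated at 1 × 10^4 per well and allowed 12 h at 37 °C and 5% CO2. Test compounds (0–80 μM) were added for 48 h. Medium was replaced with medium containing 10% CCK-8 for 4 h, and A450 was read. Percent inhibition was calculated against the untreated control and doxorubicin (positive control), and IC50 was obtained by curve fitting.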
In general terms: Tetrazolium dyes change colour on reduction, which living cells bring about.

For series [3], the system named is MCF-7 cells. The series is described as follows: CCK-8 anti-proliferative assay, MCF-7. In kind it is cell-based, human. The note with it: read-out: IC50 MCF-7; MCF-7, CCK-8, 48 h. The gist of the method: as §1

On to `C/C=C(\C)C(=O)O[C@H]1[C@H](OC(C)=O)[C@]2(CO)[C@H](O)C[C@]3(C)C(=CC[C@@H]4[C@@]5(C)CC[C@H](O[C@@H]6O[C@H](C(=O)O)[C@@H](O[C@@H]7O[C@H](CO)[C@@H](O)[C@H](O)[C@H]7O)[C@H](O)[C@H]6O[C@@H]6O[C@H](CO)[C@@H](O)[C@H](O)[C@H]6O)[C@](C)(CO)[C@@H]5CC[C@]43C)[C@@H]2CC1(C)C` [Compound 6, Escin Ia], for which, in series [1], the Hemolytic effect result is “showed hemolytic effect at 24 and 48 μM”. On to `C/C=C(/C)C(=O)O[C@H]1[C@H](OC(C)=O)[C@]2(CO)[C@H](O)C[C@]3(C)C(=CC[C@@H]4[C@@]5(C)CC[C@H](O[C@@H]6O[C@H](C(=O)O)[C@@H](O[C@@H]7O[C@H](CO)[C@@H](O)[C@H](O)[C@H]7O)[C@H](O)[C@H]6O[C@@H]6O[C@H](CO)[C@@H](O)[C@H](O)[C@H]6O)[C@](C)(CO)[C@@H]5CC[C@]43C)[C@@H]2CC1(C)C` [Compound 7, Escin Ib], for which the IC50 in series [2] was 55 µM; in series [3], more than 80 µM.
